Measured values taken from ChEMBL document CHEMBL2401648, “3-Aryl-3-arylmethoxyazetidines. A new class of high affinity ligands for monoamine transporters” (Bioorg Med Chem Lett, 2013).
pKi: −log10 of the molar value.

Legend:
Format in all cases: tissue-based
[1] = species: Rattus norvegicus; assay: Selectivity ratio of Ki for DAT in Sprague-Dawley rat brain homogenate to Ki for SERT in Sprague-Dawley rat brain homogenate
In short: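 Ratio of DAT Ki to SERT Ki. DAT Ki came from [3H]WIN 35,428 displacement and SERT Ki from [3H]citalopram displacement, both in rat brain tissue. Each Ki is the mean ± SEM of three experiments run in triplicate.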

[2] = target: Sodium-dependent serotonin transporter (Rattus norvegicus, UniProt P31652); assay: Displacement of [3H]Citalopram from SERT in Sprague-Dawley rat brain homogenate after 60 mins by scintillation counting analysis
In short: (§1)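 Competitive binding in rat brain tissue: [3H]citalopram displaced from SERT, [3H]WIN 35,428 displaced from DAT. Ki values are the mean ± SEM of three experiments run in triplicate. Compounds tested mainly as hydrochloride salts, some as oxalate salts.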

[3] = target: Sodium-dependent dopamine transporter (Rattus norvegicus, UniProt P23977); assay: Displacement of [3H]WIN 35,428 from DAT in Sprague-Dawley rat brain homogenate preincubated for 5 mins prior to radioligand addition measured after 1 hr by scintillation counting analysis; in short: as §1
Sequence of Sodium-dependent dopamine transporter (P23977 whole entry): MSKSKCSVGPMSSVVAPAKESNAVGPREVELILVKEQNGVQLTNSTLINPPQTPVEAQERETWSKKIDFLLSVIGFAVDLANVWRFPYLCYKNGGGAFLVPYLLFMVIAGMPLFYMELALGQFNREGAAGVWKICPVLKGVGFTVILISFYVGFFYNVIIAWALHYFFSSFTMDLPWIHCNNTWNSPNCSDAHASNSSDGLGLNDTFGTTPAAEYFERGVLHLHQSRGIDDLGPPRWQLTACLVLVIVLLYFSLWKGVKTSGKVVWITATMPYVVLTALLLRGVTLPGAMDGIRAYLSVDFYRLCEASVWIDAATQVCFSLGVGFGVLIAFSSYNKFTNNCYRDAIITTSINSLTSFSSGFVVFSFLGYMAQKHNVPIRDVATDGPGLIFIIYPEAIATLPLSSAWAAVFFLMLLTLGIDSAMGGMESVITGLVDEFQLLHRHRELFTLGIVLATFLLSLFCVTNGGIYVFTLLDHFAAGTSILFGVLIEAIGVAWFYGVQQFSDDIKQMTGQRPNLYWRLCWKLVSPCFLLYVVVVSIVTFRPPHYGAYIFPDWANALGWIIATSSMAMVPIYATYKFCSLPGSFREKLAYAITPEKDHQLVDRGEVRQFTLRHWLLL

Sequence of Sodium-dependent serotonin transporter (P31652 whole entry): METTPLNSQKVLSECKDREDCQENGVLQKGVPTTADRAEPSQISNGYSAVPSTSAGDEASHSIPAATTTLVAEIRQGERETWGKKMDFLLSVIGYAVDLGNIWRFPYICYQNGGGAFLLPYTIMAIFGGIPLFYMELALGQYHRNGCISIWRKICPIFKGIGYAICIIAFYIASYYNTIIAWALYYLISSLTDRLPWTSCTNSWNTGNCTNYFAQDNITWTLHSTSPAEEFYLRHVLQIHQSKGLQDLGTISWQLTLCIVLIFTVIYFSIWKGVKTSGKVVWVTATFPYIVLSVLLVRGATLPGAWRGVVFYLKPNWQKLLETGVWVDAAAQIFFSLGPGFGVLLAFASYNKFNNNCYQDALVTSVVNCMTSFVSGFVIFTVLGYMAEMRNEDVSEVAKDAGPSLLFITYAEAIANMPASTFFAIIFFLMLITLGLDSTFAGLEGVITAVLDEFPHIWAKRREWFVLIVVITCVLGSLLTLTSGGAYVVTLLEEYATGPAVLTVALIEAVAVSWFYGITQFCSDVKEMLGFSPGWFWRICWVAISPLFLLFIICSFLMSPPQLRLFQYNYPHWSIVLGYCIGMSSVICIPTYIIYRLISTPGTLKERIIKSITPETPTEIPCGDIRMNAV

| SMILES | Ratio Ki [1] | pKi [2] | pKi [3] |
| --- | --- | --- | --- |
| CN1CC(OCc2ccc(Cl)c(Cl)c2)(c2ccc(Cl)c(Cl)c2)C1 | 340 | 8.89 | 6.36 |
| Clc1ccc(C2(OCc3ccccc3)CNC2)cc1Cl | 6.3 | 6.68 | 5.89 |
| c1ccc(COC2(c3ccccc3)CNC2)cc1 | 4 | 5.91 | 5.31 |
| Clc1ccc(C2(OCc3ccccc3)CNC2)cc1 | 3.9 | 6.08 | 5.50 |
| CN1CC(OCc2ccccc2)(c2ccc(Cl)c(Cl)c2)C1 | 27 | 7.64 | 6.21 |
| Clc1ccc(COC2(c3ccc(Cl)cc3)CNC2)cc1 | 1100 | 8.46 | 5.42 |
| CN1CC(OCc2ccc(Cl)c(Cl)c2)(c2ccccc2)C1 | – | 9.00 | – |
| Clc1ccc(C2(OCc3ccc(Cl)c(Cl)c3)CNC2)cc1 | 470 | 8.09 | 5.42 |
| Clc1ccc(COC2(c3ccc(Cl)c(Cl)c3)CNC2)cc1 | 1000 | 8.54 | 5.52 |
| Clc1ccc(COC2(c3ccccc3)CNC2)cc1 | 1.4 | 5.59 | 5.44 |
| CN1CC(OCc2ccc(Cl)c(Cl)c2)(c2ccc(Cl)cc2)C1 | 330 | 8.52 | 6.01 |
| CN1CC(OCc2ccccc2)(c2ccc(Cl)cc2)C1 | 36 | 7.41 | 5.85 |
| Clc1ccc(COC2(c3ccc(Cl)c(Cl)c3)CNC2)cc1Cl | 870 | 8.38 | 5.44 |
| Clc1ccc(COC2(c3ccccc3)CNC2)cc1Cl | 390 | 8.14 | 5.55 |
| CN1CC(OCc2ccc(Cl)cc2)(c2ccc(Cl)c(Cl)c2)C1 | 630 | 8.32 | 5.64 |
| CN1CC(OCc2ccc(Cl)cc2)(c2ccccc2)C1 | 980 | 8.40 | 5.41 |
| CN1CC(OCc2ccc(Cl)cc2)(c2ccc(Cl)cc2)C1 | 490 | 8.11 | 5.69 |
| CN1CC(OCc2ccccc2)(c2ccccc2)C1 | 24 | 7.14 | 5.76 |
